# Assay results reported in ChEMBL document CHEMBL1142698, “Synthesis and biological evaluation of novel naphthocarbazoles as potential anticancer agents” (J Med Chem, 2005).
# What was measured:
# Assay type in all cases: functional, cell-based
# L1210 = assay: In vitro antiproliferative activity against murine leukemia L1210 cells; conditions: Mus musculus
# How it was run: (§1)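 Cells from ATCC grown in RPMI 1640 with 10% fetal calf serum, 2 mM L-glutamine, penicillin/streptomycin and 10 mM HEPES (pH 7.4). Continuous exposure to graded concentrations for four doubling times. MTT added, then 4 h at 37 °C, formazan dissolved in DMSO and optical density read. IC50 is the concentration halving optical density versus untreated controls, from nine serial dilutions in duplicate.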
# DU-145 [1] = assay: In vitro antiproliferative activity against human prostate cancer DU145 cells; how it was run: as §1
# HT-29 = assay: In vitro antiproliferative activity against human colon carcinoma HT-29 cells; how it was run: as §1
# DU-145 [2] = assay: In vitro antiproliferative activity against human prostate cancer DU-145 cells; how it was run: as §1
Compound,IC50 (L1210) [nM],IC50 (DU-145 [1]) [nM],IC50 (HT-29) [nM],IC50 (DU-145 [2]) [nM]
CN1C(=O)c2c(c3c4ccc(O)cc4[nH]c3c3cc4ccccc4cc23)C1=O,5200,4700,,
O=C1c2c(c3c4ccc(O)cc4[nH]c3c3cc4ccccc4cc23)C(=O)N1CCNCCO,510,1110,5500,
CN(C)CCCN1C(=O)c2c(c3c4cc(O)ccc4[nH]c3c3cc4ccccc4cc23)C1=O,130,290,840,
CN1C(=O)c2c(c3c4ccccc4[nH]c3c3cc4ccccc4cc23)C1=O,2900,,,1100
O=C1c2c(c3c4ccc(O)cc4[nH]c3c3cc4ccccc4cc23)C(=O)N1C(CO)CO,200,6.8,1340,
CN(C)CCOc1ccc2c(c1)[nH]c1c3cc4ccccc4cc3c3c(c21)C(=O)N(C)C3=O,1500,4500,,
C=CCn1c2ccccc2c2c3c(c4cc5ccccc5cc4c21)C(=O)N(C)C3=O,34000,59700,65700,
CN1C(=O)c2c(c3c4ccccc4n(CCN4CCOCC4)c3c3cc4ccccc4cc23)C1=O,2400,,,
"COC1C(O)[C@@H](O)[C@H](n2c3c(Cl)cccc3c3c4c(c5c6cccc(Cl)c6[nH]c5c32)C(=O)NC4=O)O[C@@H]1CO (single isomer, unassigned) [REBECCAMYCIN]",140,,,
CN(C)CCN1C(=O)c2c(c3c4ccc(O)cc4[nH]c3c3cc4ccccc4cc23)C1=O,110,250,,
CN(C)CCn1c2ccccc2c2c3c(c4cc5ccccc5cc4c21)C(=O)N(C)C3=O,2400,4700,,
CN1C(=O)c2c(c3c4ccccc4n(CC(O)CO)c3c3cc4ccccc4cc23)C1=O (centres undefined),1260,2310,3690,
CN1C(=O)c2c(c3c4cc(O)ccc4[nH]c3c3cc4ccccc4cc23)C1=O,3900,6800,,
CN1C(=O)c2c(c3c4ccc(O[Si](C)(C)C(C)(C)C)cc4[nH]c3c3cc4ccccc4cc23)C1=O,10100,5600,,
CN(C)CCN1C(=O)c2c(c3c4ccccc4[nH]c3c3cc4ccccc4cc23)C1=O,210,290,,
CN(C)CCCN1C(=O)c2c(c3c4ccc(O)cc4[nH]c3c3cc4ccccc4cc23)C1=O,340,760,1350,
O=C1c2c(c3c4cc(O)ccc4[nH]c3c3cc4ccccc4cc23)C(=O)N1C(CO)CO,1190,2130,2880,
O=C1c2c(c3c4cc(O)ccc4[nH]c3c3cc4ccccc4cc23)C(=O)N1CCNCCO,290,630,3760,
CN(C)CCN1C(=O)c2c(c3c4cc(O)ccc4[nH]c3c3cc4ccccc4cc23)C1=O,36,108,,
